# Experimental data as given in ChEMBL document CHEMBL1649304, “Efficacy of posaconazole as treatment and prophylaxis against Fusarium solani” (Antimicrob Agents Chemother, 2010).
# Activity calls are given as the source filed them. The rule behind the calls is not given here.
# What was measured:
# [1] = system: Fusarium solani; assay: Antifungal activity against high inoculum 2.9 x 10^6 conidia/animal Fusarium solani infected in ICR mouse assessed as rate of survival at 25 mg/kg, po BID treated after 12 hrs of inoculation; format: functional, organism-based; parameters: dose 25 mg/kg
# How it was run: (§1)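 Neutropenic ICR mice (5-fluorouracil 150 mg/kg i.v., day −1) were infected i.v. with F. solani 95-2478 conidia. Posaconazole oral suspension was gavaged BID starting 12 h postinoculation and continued to day 9, then mice were followed off therapy to day 15. Moribund mice were euthanized and death was recorded the next day. Median and percent survival come from Kaplan-Meier curves versus untreated controls.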
# [2] = system: Fusarium solani; assay: Antifungal activity against mid- inoculum 6.5 x 10^5 conidia/ml Fusarium solani infected in ICR mouse assessed as rate of survival at 25 mg/kg, po BID treated 2 days prior of infection; format: functional, organism-based; parameters: dose 25 mg/kg
# How it was run: (§2)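 Dosing began 2 days before i.v. F. solani 95-2478 challenge in ICR mice made neutropenic with 5-fluorouracil (150 mg/kg i.v., day −1). Posaconazole oral suspension was gavaged BID through day 9, with observation off drug until day 15, n ≥10 per regimen. Moribund animals were euthanized and scored dead the next day. Kaplan-Meier median survival was compared with untreated controls.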
# [3] = system: Fusarium solani; assay: Antifungal activity against high inoculum 2.9 x 10^6 conidia/animal Fusarium solani infected in ICR mouse assessed as rate of survival at 12.5 mg/kg, po BID treated after 12 hrs of inoculation; format: functional, organism-based; parameters: dose 12.5 mg/kg; how it was run: as §1
# [4] = system: Fusarium solani; assay: Antifungal activity against low - inoculum 7.5 x 10^4 conidia/ml Fusarium solani infected in ICR mouse assessed as bacterial count in kidney tissue at 25 mg/kg, po BID treated 2 days prior of infection; format: functional
# How it was run: (§3)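 Prophylaxis model: posaconazole oral suspension was given by gavage BID starting 2 days before i.v. conidial challenge and continued to day 9. ICR mice were made neutropenic with 5-fluorouracil 150 mg/kg i.v. 1 day pre-inoculation, with n ≥10 per regimen. Kidneys were homogenized and plated on potato dextrose agar, and CFU/g was read after 48 h. Results were compared with untreated controls by Mann-Whitney.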
# [5] = system: Fusarium solani; assay: Antifungal activity against inoculum range 7.7 x 10^4 to 7.8 x 10^4 conidia/animal Fusarium solani infected in ICR mouse assessed as bacterial count in kidney tissue at 50 mg/kg, po BID treated after 12 hrs of inoculation; format: functional
# How it was run: (§4)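 Outbred ICR mice were made neutropenic with 5-fluorouracil 150 mg/kg i.v. 1 day before i.v. infection with F. solani isolate 95-2478 conidia (0.2 ml). Posaconazole oral suspension was given by gavage BID from 12 h after inoculation until day 9. Kidneys from moribund animals were homogenized and plated on potato dextrose agar, and CFU/g was counted after 48 h. Group medians were compared with untreated controls by Mann-Whitney.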
# [6] = system: Fusarium solani; assay: Antifungal activity against high inoculum 2.9 x 10^6 conidia/animal Fusarium solani infected in ICR mouse assessed as bacterial count in kidney tissue at 6.25 mg/kg, po BID treated after 12 hrs of inoculation; format: functional; how it was run: as §4
# [7] = system: Fusarium solani; assay: Antifungal activity against mid- inoculum 6.5 x 10^5 conidia/ml Fusarium solani infected in ICR mouse assessed as rate of survival at 50 mg/kg, po BID treated 2 days prior of infection; format: functional, organism-based; parameters: dose 50 mg/kg; how it was run: as §2
# [8] = system: Fusarium solani; assay: Antifungal activity against low - inoculum 7.5 x 10^4 conidia/ml Fusarium solani infected in ICR mouse assessed as rate of survival at 25 mg/kg, po BID treated 2 days prior of infection; format: functional, organism-based; parameters: dose 25 mg/kg; how it was run: as §2
# [9] = system: Fusarium solani; assay: Antifungal activity against mid- inoculum 6.5 x 10^5 conidia/ml Fusarium solani infected in ICR mouse assessed as rate of survival at 6.25 mg/kg, po BID treated 2 days prior of infection; format: functional, organism-based; parameters: dose 6.25 mg/kg; how it was run: as §2
# [10] = system: Fusarium solani; assay: Antifungal activity against inoculum range 7.7 x 10^4 to 7.8 x 10^4 conidia/animal Fusarium solani infected in ICR mouse assessed as bacterial count in kidney tissue at 25 mg/kg, po BID treated after 12 hrs of inoculation; format: functional; how it was run: as §4
# [11] = system: Fusarium solani; assay: Antifungal activity against inoculum range 7.7 x 10^4 to 7.8 x 10^4 conidia/animal Fusarium solani infected in ICR mouse assessed as bacterial count in kidney tissue at 6.25 mg/kg, po BID treated after 12 hrs of inoculation; format: functional; how it was run: as §4
# [12] = system: Fusarium solani; assay: Antifungal activity against inoculum range 7.7 x 10^4 to 7.8 x 10^4 conidia/animal Fusarium solani infected in ICR mouse assessed as bacterial count in kidney tissue at 12.5 mg/kg, po BID treated after 12 hrs of inoculation; format: functional; how it was run: as §4
# [13] = system: Fusarium solani; assay: Antifungal activity against inoculum range 6.5 x 10^5 to 6.8 x 10^5 conidia/animal Fusarium solani infected in ICR mouse assessed as bacterial count in kidney tissue at 25 mg/kg, po BID treated after 12 hrs of inoculation; format: functional; how it was run: as §4
# [14] = system: Fusarium solani; assay: Antifungal activity against high inoculum 2.9 x 10^6 conidia/animal Fusarium solani infected in ICR mouse assessed as bacterial count in kidney tissue at 50 mg/kg, po BID treated after 12 hrs of inoculation; format: functional; how it was run: as §4
# [15] = system: Fusarium solani; assay: Antifungal activity against inoculum range 6.5 x 10^5 to 6.8 x 10^5 conidia/animal Fusarium solani infected in ICR mouse assessed as rate of survival at 50 mg/kg, po BID treated after 12 hrs of inoculation; format: functional, organism-based; parameters: dose 50 mg/kg; how it was run: as §1
# [16] = system: Fusarium solani; assay: Antifungal activity against high inoculum 2.9 x 10^6 conidia/animal Fusarium solani infected in ICR mouse assessed as rate of survival at 50 mg/kg, po BID treated after 12 hrs of inoculation; format: functional, organism-based; parameters: dose 50 mg/kg; how it was run: as §1
# [17] = system: Fusarium solani; assay: Antifungal activity against inoculum range 7.7 x 10^4 to 7.8 x 10^4 conidia/animal Fusarium solani infected in ICR mouse assessed as rate of survival at 50 mg/kg, po BID treated after 12 hrs of inoculation; format: functional, organism-based; parameters: dose 50 mg/kg; how it was run: as §1
# [18] = system: Fusarium solani; assay: Antifungal activity against mid- inoculum 6.5 x 10^5 conidia/ml Fusarium solani infected in ICR mouse assessed as bacterial count in kidney tissue at 12.5 mg/kg, po BID treated 2 days prior of infection; format: functional; how it was run: as §3
# [19] = system: Fusarium solani; assay: Antifungal activity against inoculum range 6.5 x 10^5 to 6.8 x 10^5 conidia/animal Fusarium solani infected in ICR mouse assessed as rate of survival at 12.5 mg/kg, po BID treated after 12 hrs of inoculation; format: functional, organism-based; parameters: dose 12.5 mg/kg; how it was run: as §1
# [20] = system: Fusarium solani; assay: Antifungal activity against inoculum of 1x10^5 conidia/ml Fusarium solani isolate 95-2478 after 48 hrs by XTT assay; format: functional, organism-based; details: isolate 95-2478, 48 h
# How it was run: (§5)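 Isolate 95-2478 conidia were grown 10 days at 37°C on potato dextrose agar. They were exposed in microtiter trays to posaconazole (DMSO stock; final 0 to 8 μg/ml) in RPMI with 2% glucose and 0.165 M MOPS, pH 7.0. Incubation ran 24 or 48 h, and XTT reduction was read at 492 nm in triplicate. Absorbance was expressed as percent of growth control, and IC50/IC90 came from a four-parameter inhibitory sigmoid fit.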
# [21] = system: Fusarium solani; assay: Antifungal activity against inoculum of 1x10^4 conidia/ml Fusarium solani isolate 95-2478 after 24 hrs by XTT assay; format: functional, organism-based; details: isolate 95-2478, 24 h; how it was run: as §5
# [22] = system: Fusarium solani; assay: Antifungal activity against low - inoculum 7.5 x 10^4 conidia/ml Fusarium solani infected in ICR mouse assessed as rate of survival at 50 mg/kg, po BID treated 2 days prior of infection; format: functional, organism-based; parameters: dose 50 mg/kg; how it was run: as §2
# [23] = system: Fusarium solani; assay: Antifungal activity against inoculum range 6.5 x 10^5 to 6.8 x 10^5 conidia/animal Fusarium solani infected in ICR mouse assessed as rate of survival at 25 mg/kg, po BID treated after 12 hrs of inoculation; format: functional, organism-based; parameters: dose 25 mg/kg; how it was run: as §1
compound,measurement,setting,value
CC[C@@H]([C@H](C)O)n1ncn(-c2ccc(N3CCN(c4ccc(OC[C@@H]5CO[C@@](Cn6cncn6)(c6ccc(F)cc6F)C5)cc4)CC3)cc2)c1=O [POSACONAZOLE],Activity,[1],Active
same,Activity,[2],Active
same,Activity,[3],Active
same,log10CFU/g,[4],4.5
same,log10CFU/g,[5],4.6
same,log10CFU/g,[6],5.6
same,Activity,[7],Active
same,Activity,[8],Active
same,Activity,[9],Active
same,log10CFU/g,[10],5
same,log10CFU/g,[11],5
same,log10CFU/g,[12],5.1
same,log10CFU/g,[13],5.6
same,log10CFU/g,[14],5.2
same,Activity,[15],Active
same,Activity,[16],Active
same,Activity,[17],Active
same,log10CFU/g,[18],5.5
same,Activity,[19],Active
same,IC50,[20],> 8 µg/mL
same,IC90,[20],> 8 µg/mL
same,IC50,[21],1.7 µg/mL
same,IC90,[21],4.1 µg/mL
same,Activity,[22],Active
same,Activity,[23],Active
